Reference: ChEMBL document CHEMBL4350998, “Design, synthesis, and structure-activity relationship studies of l-amino alcohol derivatives as broad-spectrum antifungal agents” (Eur J Med Chem, 2019)

Legend:
[1] = tested on: Candida albicans; experiment: Antifungal activity against Candida albicans CPCC 400523 assessed as inhibition of visible microbial growth by NCCLS protocol based method; type: functional
[2] = tested on: Candida albicans; experiment: Antifungal activity against Candida albicans ATCC SC5314 assessed as inhibition of visible microbial growth by NCCLS protocol based method; type: functional
How it was run: (§1)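 Compounds dissolved in DMSO and serially diluted into growth medium. MIC was read as the lowest concentration that inhibited visible fungal growth.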

[3] = tested on: Cryptococcus neoformans; experiment: Antifungal activity against Cryptococcus neoformans CGMCC 2.3161 assessed as inhibition of visible microbial growth by NCCLS protocol based method; type: functional; how it was run: as §1
[4] = tested on: Candida tropicalis; experiment: Antifungal activity against Candida tropicalis CGMCC 2.3739 assessed as inhibition of visible microbial growth by NCCLS protocol based method; type: functional; how it was run: as §1
[5] = tested on: Aspergillus fumigatus; experiment: Antifungal activity against Aspergillus fumigatus CGMCC 3.7795 assessed as inhibition of visible microbial growth by NCCLS protocol based method; type: functional; how it was run: as §1
[6] = tested on: Candida albicans; experiment: Antifungal activity against fluconazole-resistant Candida albicans Strain 17# assessed as inhibition of visible microbial growth by NCCLS protocol based method; type: functional
How it was run: (§2)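 Broth dilution MIC against clinical fluconazole-resistant C. albicans isolates from AIDS patients. Compounds dissolved in DMSO and serially diluted into growth medium. MIC was taken as the lowest concentration that inhibits visible fungal growth. Fluconazole and itraconazole served as positive controls.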

[7] = tested on: Candida albicans; experiment: Antifungal activity against fluconazole-resistant Candida albicans Strain CaR assessed as inhibition of visible microbial growth by NCCLS protocol based method; type: functional; how it was run: as §2
[8] = Cytotoxicity in human A549 cells assessed as reduction in cell viability at 0.08 uM/L incubated for 24 hrs by MTT assay relative to control; type: cell-based; conditions: read-out: INH
How it was run: (§3)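 A549 cells were seeded at 3000 cells/well and preincubated for 16 h at 37 °C, 5% CO2. Medium was then replaced with fresh medium holding compound (DMSO stock diluted to final 0.08, 0.4, 2.0, 10 or 50 μM/L). Exposure lasted 24 h at 37 °C, 5% CO2, followed by MTT for 4 h and absorbance at 490 nm. Results are given as % inhibition.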

[9] = Cytotoxicity in human A549 cells assessed as reduction in cell viability at 0.40 uM/L incubated for 24 hrs by MTT assay relative to control; type: cell-based; conditions: read-out: INH; how it was run: as §3
[10] = Cytotoxicity in human A549 cells assessed as reduction in cell viability at 2 uM/L incubated for 24 hrs by MTT assay relative to control; type: cell-based; conditions: read-out: INH; how it was run: as §3
[11] = Cytotoxicity in human A549 cells assessed as reduction in cell viability at 10 uM/L incubated for 24 hrs by MTT assay relative to control; type: cell-based; conditions: read-out: INH; how it was run: as §3
[12] = Cytotoxicity in human A549 cells assessed as reduction in cell viability at 50 uM/L incubated for 24 hrs by MTT assay relative to control; type: cell-based; conditions: read-out: INH; how it was run: as §3

SMILES	MIC [1] [µg/mL]	MIC [2] [µg/mL]	MIC [3] [µg/mL]	MIC [4] [µg/mL]	MIC [5] [µg/mL]	MIC [6] [µg/mL]	MIC [7] [µg/mL]	cytotoxicity at 24 h, 0.08 µM [8] [%]	cytotoxicity at 24 h, 0.4 µM [9] [%]	cytotoxicity at 24 h, 2 µM [10] [%]	cytotoxicity at 24 h, 10 µM [11] [%]	cytotoxicity at 24 h, 50 µM [12] [%]
CC(C)C[C@@H](Cn1ccnc1)NC(=O)c1ccc(-c2ccccc2)cc1	< 0.03	< 0.03	1	< 0.03	> 64	–	–	–	–	–	–	–
CC(C)[C@@H](Cn1ccnc1)NC(=O)c1ccc(-c2cccc(F)c2)cc1	0.06	< 0.03	2	0.06	> 64	–	–	–	–	–	–	–
O=C(N[C@@H](Cc1ccccc1)Cn1ccnc1)c1ccc(-c2ccccc2)cc1	0.125	< 0.03	0.25	< 0.03	> 64	–	–	–	–	–	–	–
CC(C)C[C@@H](Cn1ccnc1)NC(=O)c1ccc(-c2ccccc2)c(F)c1	0.06	< 0.03	4	< 0.03	> 64	–	–	–	–	–	–	–
CC[C@H](C)[C@@H](Cn1ccnc1)NC(=O)c1ccc(-c2ccccc2F)cc1	0.06	< 0.03	1	0.06	> 64	–	–	–	–	–	–	–
C[C@@H](Cn1ccnc1)NC(=O)c1ccc(-c2ccccc2)cc1	4	0.5	> 64	0.25	1	–	–	–	–	–	–	–
CC[C@H](C)[C@@H](Cn1ccnc1)NC(=O)c1ccc(-c2ccccc2)c(C)c1	> 16	> 16	> 64	2	> 64	–	–	–	–	–	–	–
CC[C@H](C)[C@@H](Cn1cncn1)NC(=O)c1ccc(-c2ccccc2)cc1F	0.25	0.125	> 64	0.25	2	–	–	–	–	–	–	–
CC[C@H](C)[C@@H](Cn1ccnc1)NC(=O)c1ccc(-c2ccccc2)cc1OC	1	0.25	> 64	0.125	> 64	–	–	–	–	–	–	–
CC[C@H](C)[C@@H](Cn1ccnc1)NC(=O)c1ccc(-c2ccccc2)cc1Cl	0.25	0.06	> 64	0.125	> 64	–	–	–	–	–	–	–
O=C(N[C@@H](Cc1ccccc1)Cn1ccnc1)c1ccc(-c2ccccc2)c(F)c1	0.06	< 0.03	0.5	< 0.03	> 64	–	–	–	–	–	–	–
CC[C@H](C)[C@@H](Cn1ccnc1)NC(=O)c1ccc(-c2ccccc2)c(F)c1	0.06	< 0.03	2	0.06	> 64	–	–	–	–	–	–	–
CC[C@H](C)[C@@H](Cn1ccnc1)NC(=O)c1ccc(-c2ccc(F)cc2)cc1F	0.25	0.125	4	0.125	8	–	–	–	–	–	–	–
CC[C@H](C)[C@@H](Cn1ccnc1)NC(=O)c1ccc(-c2cccc(F)c2)cc1F	0.06	< 0.03	4	< 0.03	4	–	–	–	–	–	–	–
CC[C@H](C)[C@@H](Cn1ccnc1)NC(=O)c1ccc(-c2ccccc2)cc1	< 0.03	< 0.03	0.5	< 0.03	> 64	–	–	–	–	–	–	–
CC[C@H](C)[C@@H](Cn1ccnc1)NC(=O)c1ccc(-c2ccccc2)c(Cl)c1	4	0.5	4	0.25	> 64	–	–	–	–	–	–	–

SMILES	MIC [1] [µg/mL]	MIC [2] [µg/mL]	MIC [3] [µg/mL]	MIC [4] [µg/mL]	MIC [5] [µg/mL]	MIC [6] [µg/mL]	MIC [7] [µg/mL]	cytotoxicity at 24 h, 0.08 µM [8] [%]	cytotoxicity at 24 h, 0.4 µM [9] [%]	cytotoxicity at 24 h, 2 µM [10] [%]	cytotoxicity at 24 h, 10 µM [11] [%]	cytotoxicity at 24 h, 50 µM [12] [%]
CC[C@H](C)[C@@H](Cn1ccnc1)NC(=O)c1ccc(-c2ccc(F)cc2)cc1	0.25	0.125	1	0.125	> 64	–	–	–	–	–	–	–
CCC[C@@H](Cn1ccnc1)NC(=O)c1ccc(-c2ccccc2)cc1	0.06	< 0.03	2	< 0.03	4	–	–	–	–	–	–	–
CC[C@H](C)[C@@H](Cn1ccnc1)NC(=O)c1ccc(-c2ccccc2)cc1C	1	0.25	> 64	0.5	> 64	–	–	–	–	–	–	–
O=C(N[C@@H](Cc1ccccc1)Cn1ccnc1)c1ccc(-c2ccccc2)cc1F	0.06	< 0.03	> 64	< 0.03	> 64	–	–	–	–	–	–	–
CC(C)[C@@H](Cn1ccnc1)NC(=O)c1ccc(-c2ccccc2F)cc1	0.06	< 0.03	1	0.06	> 64	–	–	–	–	–	–	–
CC(C)[C@@H](Cn1ccnc1)NC(=O)c1ccc(-c2ccc(F)cc2)cc1	0.5	0.25	1	0.25	32	–	–	–	–	–	–	–
CC(C)[C@@H](Cn1ccnc1)NC(=O)c1ccc(-c2ccccc2)cc1	0.06	< 0.03	1	< 0.03	8	–	–	–	–	–	–	–
CC(C)[C@@H](Cn1ccnc1)NC(=O)c1ccc(-c2ccccc2)cc1F	0.06	< 0.03	2	< 0.03	1	4	32	–	–	–	–	–
CC[C@@H](Cn1ccnc1)NC(=O)c1ccc(-c2ccccc2)cc1	0.25	< 0.06	16	0.125	4	–	–	–	–	–	–	–
CC[C@H](C)[C@@H](Cn1ccnc1)NC(=O)c1ccc(-c2cccc(F)c2)cc1	0.125	< 0.03	2	0.06	> 64	–	–	–	–	–	–	–
CC(C)C[C@@H](Cn1ccnc1)NC(=O)c1ccc(-c2ccccc2)cc1F	0.06	< 0.03	2	< 0.03	2	1	4	–	–	–	–	–
CC(C)[C@H](Cn1ccnc1)NC(=O)c1ccc(-c2ccccc2)cc1	> 16	> 16	> 64	8	> 64	–	–	–	–	–	–	–
CC(C)[C@@H](Cn1ccnc1)NC(=O)c1ccc(-c2ccccc2)c(F)c1	0.06	< 0.03	2	0.06	> 64	–	–	–	–	–	–	–
CCC(C)n1ncn(-c2ccc(N3CCN(c4ccc(OCC5COC(Cn6cncn6)(c6ccc(Cl)cc6Cl)O5)cc4)CC3)cc2)c1=O (centres undefined) [ITRACONAZOLE]	< 0.03	< 0.03	< 0.125	< 0.03	< 0.125	–	–	–	–	–	–	–
C[C@@H](c1ncncc1F)[C@](O)(Cn1cncn1)c1ccc(F)cc1F [VORICONAZOLE]	–	–	–	–	–	–	–	17.1	20.3	25.5	32	36.7
